ChEMBL document CHEMBL4765230, “Discovery of Orally Efficacious Phosphoinositide 3-Kinase δ Inhibitors with Improved Metabolic Stability” (J Med Chem, 2016)

Columns and labels:
[1] = Drug degradation at low pH; format: physicochemical
Outline: (§1)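 Compound diluted from acetonitrile or DMSO stock to 100 μg/mL final in 50 mM phosphate buffer, pH 2 (or pH 7), ionic strength 0.15 M NaCl, 40 °C in autosampler. Timed injections analysed by reverse-phase UPLC-UV (220 nm); pseudo-first-order kobs from ln c vs time; t50 and t90 calculated.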

[2] = Chemical stability of the compound at pH 2 phosphate buffer assessed as time required for 90% hydrolytic degradation at 100 ug/ml and 40 degreeC by UPLC-UV analysis; format: physicochemical; conditions: in the assay text read “10% hydrolytic degradation” for “90% hydrolytic degradation”, dose 100 µg/ml; outline: as §1
[3] = Chemical stability of the compound at pH 2 phosphate buffer assessed as time required for 50% hydrolytic degradation at 100 ug/ml and 40 degreeC by UPLC-UV analysis; format: physicochemical; conditions: dose 100 µg/ml, read-out: Time (converted); outline: as §1
PI3K p110 beta/p85 alpha = PI3K p110 beta/p85 alpha (Homo sapiens, UniProt P42338); test: Inhibition of recombinant human full-length N-terminal His-tagged PI3K p110beta/p85alpha using […] as substrate measured after 30 mins by TR-FRET assay; format: protein-complex assay
[4] = Chemical stability assessed as time taken for hydrolytic degradation at pH 2; format: physicochemical; conditions: buffer; outline: as §1
[5] = target: Phosphatidylinositol 4,5-bisphosphate 3-kinase catalytic subunit gamma isoform (Homo sapiens, UniProt P48736); test: Inhibition of human full length PI3K p110gamma using […] as substrate measured after 30 mins by TR-FRET assay
[6] = target: PI3-kinase p110-alpha/p85-alpha (Homo sapiens, UniProt P42336); test: Inhibition of human full length PI3K p110alpha/p85alpha using […] as substrate measured after 30 mins by TR-FRET assay; format: protein-complex assay
[7] = target: T1, Phosphatidylinositol 4,5-bisphosphate 3-kinase catalytic subunit delta isoform (Homo sapiens, UniProt O00329); test: Inhibition of PI3Kdelta in human whole blood assessed as reduction in anti-FCepsilonR1 mAb-stimulated basophil activation preincubated for 60 mins followed by anti-FCepsilonR1 mAb stimulation and measured after 25 mins by flow cytometry analysis; format: tissue-based
T1 sequence (O00329 whole entry): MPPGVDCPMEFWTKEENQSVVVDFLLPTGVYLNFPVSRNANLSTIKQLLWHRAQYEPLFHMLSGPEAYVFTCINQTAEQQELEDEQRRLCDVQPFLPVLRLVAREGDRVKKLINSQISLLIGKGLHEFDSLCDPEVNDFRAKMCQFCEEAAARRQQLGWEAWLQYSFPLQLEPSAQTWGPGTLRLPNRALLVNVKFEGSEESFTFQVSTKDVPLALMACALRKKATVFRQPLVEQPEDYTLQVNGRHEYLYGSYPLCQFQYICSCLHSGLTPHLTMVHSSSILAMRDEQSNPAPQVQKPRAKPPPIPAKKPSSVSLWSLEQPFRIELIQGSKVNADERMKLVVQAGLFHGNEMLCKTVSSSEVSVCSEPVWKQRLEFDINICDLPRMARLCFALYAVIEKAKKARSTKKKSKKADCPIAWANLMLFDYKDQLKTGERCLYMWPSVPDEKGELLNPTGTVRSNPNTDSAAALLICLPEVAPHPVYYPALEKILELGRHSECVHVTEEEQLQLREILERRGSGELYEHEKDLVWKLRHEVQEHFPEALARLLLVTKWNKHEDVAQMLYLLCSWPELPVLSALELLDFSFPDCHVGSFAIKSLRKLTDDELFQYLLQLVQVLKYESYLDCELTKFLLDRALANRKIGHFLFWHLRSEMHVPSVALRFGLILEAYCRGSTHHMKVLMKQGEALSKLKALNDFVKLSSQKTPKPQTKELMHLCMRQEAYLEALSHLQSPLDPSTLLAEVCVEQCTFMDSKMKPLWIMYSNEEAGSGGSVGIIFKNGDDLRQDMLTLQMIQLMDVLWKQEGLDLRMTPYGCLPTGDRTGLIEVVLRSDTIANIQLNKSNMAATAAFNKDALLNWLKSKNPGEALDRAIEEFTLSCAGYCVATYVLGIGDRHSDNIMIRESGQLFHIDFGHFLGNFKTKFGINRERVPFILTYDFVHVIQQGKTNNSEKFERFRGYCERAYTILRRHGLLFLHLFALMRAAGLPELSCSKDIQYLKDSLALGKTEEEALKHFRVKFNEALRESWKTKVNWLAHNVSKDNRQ

[8] = target: PI3-kinase p110-delta/p85-alpha (Homo sapiens, UniProt O00329); test: Inhibition of human full length PI3K p110delta/p85alpha using […] as substrate measured after 30 mins by TR-FRET assay; format: protein-complex assay
[9] = Clearance in rat at 1 mg/kg, iv; format: ADME, organism-based; conditions: in vivo
[10] = Clearance in dog at 1 mg/kg, iv; format: ADME, organism-based, Canis lupus familiaris; conditions: in vivo
[11] = Oral bioavailability in rat at 5 mg/kg; format: ADME, organism-based; conditions: in vivo
[12] = Volume of distribution at steady state in rat at 1 mg/kg, iv; format: ADME, organism-based; conditions: in vivo, read-out: Vdss
Outline: (§2)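 Rats and dog received 1 mg/kg intravenously, formulated in 12% w/v Captisol in water. Volume of distribution was taken at steady state from the iv plasma profile. Three animals per dosing route.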

[13] = Volume of distribution at steady state in dog at 1 mg/kg, iv; format: ADME, organism-based, Canis lupus familiaris; conditions: in vivo, read-out: Vdss; outline: as §2
[14] = Selectivity index, ratio of IC50 for inhibition of recombinant human full-length N-terminal His-tagged PI3K p110beta/p85alpha to IC50 for inhibition of human full length PI3K p110delta/p85alpha
[15] = Selectivity index, ratio of IC50 for inhibition of human full length PI3K p110alpha/p85alpha to IC50 for inhibition of human full length PI3K p110delta/p85alpha
[16] = Half life of the compound; format: physicochemical
[17] = Selectivity index, ratio of IC50 for inhibition of human full length PI3K p110gamma to IC50 for inhibition of human full length PI3K p110delta/p85alpha
[18] = Chemical stability of the compound under aqueous acidic condition; format: physicochemical; conditions: buffer; outline: as §1

Sequence of Phosphatidylinositol 4,5-bisphosphate 3-kinase catalytic subunit gamma isoform (P48736 whole entry, canonical isoform): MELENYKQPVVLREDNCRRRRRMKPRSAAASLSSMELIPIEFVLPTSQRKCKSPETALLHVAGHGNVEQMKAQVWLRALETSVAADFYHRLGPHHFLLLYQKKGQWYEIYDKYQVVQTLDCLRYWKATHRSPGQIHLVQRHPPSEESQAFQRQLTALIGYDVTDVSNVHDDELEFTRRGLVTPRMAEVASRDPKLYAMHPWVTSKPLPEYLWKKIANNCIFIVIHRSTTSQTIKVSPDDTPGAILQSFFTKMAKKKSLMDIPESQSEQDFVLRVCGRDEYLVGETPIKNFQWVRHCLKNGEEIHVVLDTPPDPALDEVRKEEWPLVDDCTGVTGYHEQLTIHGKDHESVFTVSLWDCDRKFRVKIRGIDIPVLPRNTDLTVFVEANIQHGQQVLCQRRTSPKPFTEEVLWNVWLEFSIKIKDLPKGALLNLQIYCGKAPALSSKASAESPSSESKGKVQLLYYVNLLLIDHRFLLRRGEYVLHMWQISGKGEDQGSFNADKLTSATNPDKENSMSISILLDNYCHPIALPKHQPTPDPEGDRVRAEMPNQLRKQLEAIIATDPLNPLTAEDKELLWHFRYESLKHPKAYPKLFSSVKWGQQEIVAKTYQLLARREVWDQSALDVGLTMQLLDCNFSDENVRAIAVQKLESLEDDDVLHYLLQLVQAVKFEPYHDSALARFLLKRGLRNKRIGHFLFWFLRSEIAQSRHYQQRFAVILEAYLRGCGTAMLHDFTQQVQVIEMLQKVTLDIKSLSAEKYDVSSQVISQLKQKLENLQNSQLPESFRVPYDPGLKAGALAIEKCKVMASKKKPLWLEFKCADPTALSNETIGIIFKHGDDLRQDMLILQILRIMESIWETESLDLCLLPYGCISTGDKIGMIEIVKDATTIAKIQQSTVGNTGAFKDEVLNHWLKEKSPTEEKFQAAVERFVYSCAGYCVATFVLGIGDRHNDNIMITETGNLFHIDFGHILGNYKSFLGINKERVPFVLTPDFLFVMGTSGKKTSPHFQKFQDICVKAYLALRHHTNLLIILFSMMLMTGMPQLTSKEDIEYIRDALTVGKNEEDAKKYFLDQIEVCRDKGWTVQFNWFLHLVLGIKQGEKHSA
Sequence of PI3-kinase p110-delta/p85-alpha (P27986 whole entry, one chain of several): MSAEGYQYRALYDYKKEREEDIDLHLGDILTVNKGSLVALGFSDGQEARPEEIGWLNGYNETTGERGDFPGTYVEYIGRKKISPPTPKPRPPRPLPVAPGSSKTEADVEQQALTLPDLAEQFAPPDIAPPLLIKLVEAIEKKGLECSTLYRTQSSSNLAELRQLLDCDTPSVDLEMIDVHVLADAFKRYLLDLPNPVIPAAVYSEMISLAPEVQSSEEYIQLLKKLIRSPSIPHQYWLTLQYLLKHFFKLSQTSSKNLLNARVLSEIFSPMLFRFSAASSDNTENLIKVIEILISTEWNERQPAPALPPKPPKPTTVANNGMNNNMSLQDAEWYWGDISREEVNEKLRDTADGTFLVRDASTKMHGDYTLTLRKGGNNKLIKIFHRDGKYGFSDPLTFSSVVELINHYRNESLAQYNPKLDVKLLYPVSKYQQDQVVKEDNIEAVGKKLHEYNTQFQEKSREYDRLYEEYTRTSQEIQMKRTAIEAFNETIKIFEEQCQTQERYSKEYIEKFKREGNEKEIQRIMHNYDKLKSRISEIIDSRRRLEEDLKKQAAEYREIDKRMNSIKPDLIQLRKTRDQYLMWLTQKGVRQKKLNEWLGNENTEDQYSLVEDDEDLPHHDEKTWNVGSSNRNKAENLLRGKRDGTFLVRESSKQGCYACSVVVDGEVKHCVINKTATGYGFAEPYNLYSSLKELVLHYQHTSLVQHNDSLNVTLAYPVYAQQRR
Sequence of PI3-kinase p110-alpha/p85-alpha (P27986 whole entry, canonical isoform): as the sequence (P27986 whole entry, one chain of several) above
Sequence of PI3-kinase p110-alpha/p85-alpha (P42336 whole entry, canonical isoform): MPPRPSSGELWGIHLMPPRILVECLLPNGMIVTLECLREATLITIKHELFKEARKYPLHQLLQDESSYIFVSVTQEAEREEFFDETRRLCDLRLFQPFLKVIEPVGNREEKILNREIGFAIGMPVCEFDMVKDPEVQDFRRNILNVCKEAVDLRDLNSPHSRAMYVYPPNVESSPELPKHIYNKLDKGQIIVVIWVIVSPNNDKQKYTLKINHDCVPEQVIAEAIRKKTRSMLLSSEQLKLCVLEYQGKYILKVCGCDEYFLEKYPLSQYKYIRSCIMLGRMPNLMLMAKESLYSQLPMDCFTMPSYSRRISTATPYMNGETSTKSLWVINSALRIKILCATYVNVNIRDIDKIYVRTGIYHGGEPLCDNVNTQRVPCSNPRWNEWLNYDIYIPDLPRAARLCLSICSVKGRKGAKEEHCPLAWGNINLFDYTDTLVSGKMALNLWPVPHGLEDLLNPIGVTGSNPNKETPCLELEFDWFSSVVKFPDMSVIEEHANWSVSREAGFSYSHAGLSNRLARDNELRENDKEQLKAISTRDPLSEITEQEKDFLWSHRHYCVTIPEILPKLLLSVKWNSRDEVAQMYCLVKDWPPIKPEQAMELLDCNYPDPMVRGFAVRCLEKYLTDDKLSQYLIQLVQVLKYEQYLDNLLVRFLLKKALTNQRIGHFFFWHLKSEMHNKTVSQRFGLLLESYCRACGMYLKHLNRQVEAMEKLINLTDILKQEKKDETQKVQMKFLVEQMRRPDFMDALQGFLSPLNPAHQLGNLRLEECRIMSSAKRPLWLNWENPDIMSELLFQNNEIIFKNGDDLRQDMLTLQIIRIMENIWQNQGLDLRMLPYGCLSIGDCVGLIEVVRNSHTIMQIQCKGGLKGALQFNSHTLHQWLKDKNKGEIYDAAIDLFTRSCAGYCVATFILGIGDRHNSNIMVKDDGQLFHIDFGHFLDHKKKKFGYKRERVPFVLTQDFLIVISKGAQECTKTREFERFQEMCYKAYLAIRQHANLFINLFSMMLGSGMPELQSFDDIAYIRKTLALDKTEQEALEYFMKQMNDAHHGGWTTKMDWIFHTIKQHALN
Sequence of PI3K p110 beta/p85 alpha (P27986 whole entry): as the sequence (P27986 whole entry, one chain of several) above
Sequence of PI3K p110 beta/p85 alpha (P42338 whole entry): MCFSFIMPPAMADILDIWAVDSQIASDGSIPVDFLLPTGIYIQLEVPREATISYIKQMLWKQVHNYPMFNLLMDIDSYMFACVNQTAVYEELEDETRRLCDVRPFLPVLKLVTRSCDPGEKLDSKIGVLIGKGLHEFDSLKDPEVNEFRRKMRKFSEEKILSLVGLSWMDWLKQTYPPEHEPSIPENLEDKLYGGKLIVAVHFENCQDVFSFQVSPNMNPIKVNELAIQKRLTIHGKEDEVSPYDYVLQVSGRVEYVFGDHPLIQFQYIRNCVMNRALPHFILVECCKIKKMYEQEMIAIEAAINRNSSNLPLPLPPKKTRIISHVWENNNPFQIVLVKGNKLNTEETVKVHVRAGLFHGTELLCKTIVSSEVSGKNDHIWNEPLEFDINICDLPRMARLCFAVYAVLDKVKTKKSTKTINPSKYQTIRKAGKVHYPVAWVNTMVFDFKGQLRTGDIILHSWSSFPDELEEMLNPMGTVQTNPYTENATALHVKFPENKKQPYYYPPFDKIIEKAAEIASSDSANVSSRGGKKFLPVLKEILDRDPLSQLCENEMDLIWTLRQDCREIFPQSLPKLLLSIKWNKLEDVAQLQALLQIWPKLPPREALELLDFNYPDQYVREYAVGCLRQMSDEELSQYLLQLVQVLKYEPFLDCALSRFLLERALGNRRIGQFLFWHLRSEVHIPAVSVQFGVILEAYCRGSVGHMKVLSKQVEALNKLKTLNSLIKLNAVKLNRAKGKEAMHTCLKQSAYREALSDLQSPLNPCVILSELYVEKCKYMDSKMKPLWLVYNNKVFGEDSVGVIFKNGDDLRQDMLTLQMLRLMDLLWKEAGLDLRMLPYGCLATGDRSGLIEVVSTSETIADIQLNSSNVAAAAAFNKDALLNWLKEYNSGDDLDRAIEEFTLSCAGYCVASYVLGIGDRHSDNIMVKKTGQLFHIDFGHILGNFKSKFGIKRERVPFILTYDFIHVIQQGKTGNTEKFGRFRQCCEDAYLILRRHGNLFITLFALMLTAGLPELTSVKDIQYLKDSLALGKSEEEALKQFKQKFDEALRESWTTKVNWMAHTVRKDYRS

Compound: CC[C@H](Nc1nc(N)nc(N)c1C#N)c1nc2cccc(Cl)c2c(=O)n1-c1cccnc1
- Drug degradation [1]: Active
- Time [2]: 0.65 h
- half-life at 100 ug/ml [3]: 4.3 h

Compound: Cc1ccncc1-n1c([C@H](C)Nc2nc(N)nc(N)c2C#N)nc2cccc(Cl)c2c1=O (stereo in doubt; 25)
- IC50 (PI3K p110 beta/p85 alpha): 0.021 µM
- Time [4]: > 3 h
- Time [2]: 3.5 h
- IC50 [5]: 0.07 µM
- half-life at 100 ug/ml [3]: 23 h
- IC50 [6]: 0.88 µM

Compound: C[C@H](Nc1nc(N)nc(N)c1C#N)c1nc2cccc(Cl)c2c(=O)n1-c1cncc(C(F)(F)F)c1
- IC50 (PI3K p110 beta/p85 alpha): 4.8 µM
- IC50 [5]: 1.3 µM
- IC50 [6]: 10 µM
- EC50 [7]: 0.021 µM
- IC50 [8]: 0.017 µM

Compound: Cc1ncccc1-n1c([C@H](C)Nc2nc(N)nc(N)c2C#N)nc2cccc(Cl)c2c1=O (stereo in doubt; 24)
- IC50 (PI3K p110 beta/p85 alpha): 0.44 µM
- IC50 [5]: 0.65 µM
- IC50 [6]: 6.8 µM

Compound: COc1cncc(-n2c([C@H](C)Nc3nc(N)nc(N)c3C#N)nc3cccc(Cl)c3c2=O)c1
- IC50 (PI3K p110 beta/p85 alpha): 3 µM
- IC50 [5]: 0.83 µM
- IC50 [6]: 10 µM
- EC50 [7]: 0.003 µM

Compound: C[C@H](Nc1nc(N)nc(N)c1C#N)c1nc2c(Cl)cccc2c(=O)n1-c1cccnc1
- IC50 (PI3K p110 beta/p85 alpha): 0.39 µM
- IC50 [5]: 1.1 µM
- IC50 [6]: 3.1 µM
- EC50 [7]: 0.005 µM

Compound: CC[C@H](Nc1nc(N)nc(N)c1C#N)c1nc2c(F)ccc(Cl)c2c(=O)n1-c1cccnc1
- clearance [9]: 0.3 L/h/kg
- IC50 (PI3K p110 beta/p85 alpha): 0.31 µM
- clearance [10]: 0.13 L/h/kg
- bioavailability [11]: 37%
- Time [2]: 2.8 h
- IC50 [5]: 0.52 µM
- half-life at 100 ug/ml [3]: 19 h
- IC50 [6]: 1.5 µM
- EC50 [7]: 0.002 µM
- Vd [12]: 0.54 L/kg
- IC50 [8]: 0.002 µM
- Vd [13]: 0.3 L/kg

Compound: C[C@H](Nc1nc(N)nc(N)c1C#N)c1nc2cccc(Cl)c2c(=O)n1-c1cncc(F)c1
- Drug degradation [1]: Active
- IC50 (PI3K p110 beta/p85 alpha): 0.74 µM
- Time [2]: 0.5 h
- IC50 [5]: 0.15 µM
- half-life at 100 ug/ml [3]: 3.6 h
- IC50 [6]: 4.3 µM
- Ratio IC50 [14]: 430
- EC50 [7]: 0.0012 µM
- IC50 [8]: 0.0017 µM

Compound: Cc1c(F)cncc1-n1c([C@H](C)Nc2nc(N)nc(N)c2C#N)nc2cccc(Cl)c2c1=O (stereo in doubt; 28)
- IC50 (PI3K p110 beta/p85 alpha): 1.75 µM
- IC50 [5]: 6.9 µM
- IC50 [6]: 10 µM
- IC50 [8]: 0.04 µM

Compound: Cc1ccncc1-n1c([C@H](C)Nc2nc(N)nc(N)c2C#N)nc2cccc(Cl)c2c1=O (stereo in doubt; 26)
- IC50 (PI3K p110 beta/p85 alpha): 0.37 µM
- IC50 [5]: 1.3 µM
- IC50 [6]: 9.7 µM

Compound: C[C@H](Nc1nc(N)nc(N)c1C#N)c1nc2c(F)ccc(F)c2c(=O)n1-c1cccnc1
- IC50 (PI3K p110 beta/p85 alpha): 0.77 µM
- IC50 [5]: 0.94 µM
- IC50 [6]: 4.02 µM
- EC50 [7]: 0.011 µM

Compound: C[C@H](Nc1nc(N)nc(N)c1C#N)c1nc2c(F)ccc(Cl)c2c(=O)n1-c1cncc(F)c1
- clearance [9]: 1.06 L/h/kg
- IC50 (PI3K p110 beta/p85 alpha): 0.44 µM
- clearance [10]: 0.31 L/h/kg
- bioavailability [11]: 46%
- Time [2]: 2.9 h
- IC50 [5]: 0.12 µM
- half-life at 100 ug/ml [3]: 20 h
- IC50 [6]: 3.1 µM
- EC50 [7]: 0.0005 µM
- Vd [12]: 1.4 L/kg
- Vd [13]: 0.96 L/kg

Compound: C[C@H](Nc1nc(N)nc(N)c1C#N)c1nc2cccc(Cl)c2c(=O)n1-c1cncc(C2CC2)c1
- IC50 (PI3K p110 beta/p85 alpha): 2.6 µM
- IC50 [5]: 2.3 µM
- IC50 [6]: 10 µM
- EC50 [7]: 0.007 µM

Compound: N#Cc1c(N)nc(N)nc1N[C@H](c1nc2cccc(Cl)c2c(=O)n1-c1cccnc1)C1CC1
- Drug degradation [1]: Active
- Time [2]: 0.5 h
- half-life at 100 ug/ml [3]: 3.6 h

Compound: C[C@H](Nc1nc(N)nc(N)c1C#N)c1nc2c(Cl)ccc(Cl)c2c(=O)n1-c1cccnc1
- IC50 (PI3K p110 beta/p85 alpha): 0.076 µM
- Time [2]: 2.3 h
- IC50 [5]: 0.33 µM
- half-life at 100 ug/ml [3]: 15 h
- IC50 [6]: 1.3 µM
- EC50 [7]: 0.0009 µM

Compound: C[C@H](Nc1nc(N)nc(N)c1C#N)c1nc2cccc(F)c2c(=O)n1-c1cc(F)cc(F)c1
- Ratio IC50 [15]: 1900
- half-life [16]: 34 h
- half-life at 100 ug/ml [3]: 34 h
- Ratio IC50 [14]: 650
- Ratio IC50 [17]: 180
- Stabilty [18]: Stable

Compound: C[C@H](Nc1nc(N)nc(N)c1C#N)c1nc2cccc(Cl)c2c(=O)n1-c1ccccc1
- IC50 (PI3K p110 beta/p85 alpha): 0.0094 µM
- Ratio IC50 [15]: 2200
- half-life [16]: 358 h
- half-life at 100 ug/ml [3]: 358 h
- IC50 [6]: 0.24 µM
- Ratio IC50 [14]: 80
- EC50 [7]: 0.0003 µM
- Ratio IC50 [17]: 60
- Stabilty [18]: Stable

Compound: Cc1ncccc1-n1c([C@H](C)Nc2nc(N)nc(N)c2C#N)nc2cccc(Cl)c2c1=O (stereo in doubt; 23)
- IC50 (PI3K p110 beta/p85 alpha): 0.35 µM
- Time [4]: > 3 h
- Time [2]: 3.1 h
- IC50 [5]: 0.16 µM
- half-life at 100 ug/ml [3]: 20 h
- IC50 [6]: 1.6 µM
- IC50 [8]: 0.0013 µM

Compound: C[C@H](Nc1nc(N)nc(N)c1C#N)c1nc2cccc(Cl)c2c(=O)n1-c1cncc(Cl)c1
- IC50 (PI3K p110 beta/p85 alpha): 1.2 µM
- IC50 [5]: 1.2 µM
- IC50 [6]: 8.3 µM
- EC50 [7]: 0.004 µM

Compound: C[C@H](Nc1nc(N)nc(N)c1C#N)c1nc2cccc(Cl)c2c(=O)n1-c1cncc(C#N)c1
- IC50 (PI3K p110 beta/p85 alpha): 3.1 µM
- IC50 [5]: 0.7 µM
- IC50 [6]: 8.7 µM
- EC50 [7]: 0.004 µM
- IC50 [8]: 0.013 µM
